Measurements collected from several papers.
Each line is one published result; the experiments were not run side by side. pEC50, pIC50: −log10 of the molar value. ≈ marks a conversion by molar mass, not a printed value.

| Structure (SMILES) | target or system | assay | system | setting | measurement | value |
| --- | --- | --- | --- | --- | --- | --- |
| O=C(Nc1cc(F)c(F)c(F)c1)c1ccc(F)c(S(=O)(=O)NCc2cccc(B(O)O)c2)c1 | Hepatitis B virus | viral replication, inhibitor, qPCR | HePAD38 | 6 days | pEC50 | 6.04 |
| O=C(O)CCc1cccc(Oc2ccc(-c3noc(-c4ccc(O)cc4)n3)cc2)c1 | Clostridioides difficile | microbial growth, broth dilution |  | 48 h | MIC | 8 µg/mL (≈ 19.9 µM) |
| Cc1ccc(C)n1-c1ccc(-c2nnc(-c3ccc(Br)cc3)[nH]2)cc1 | Saccharomyces cerevisiae | microbial growth, broth dilution | ATCC9763 |  | MIC | 4 µg/mL (≈ 10.2 µM) |
| CCN(CC)CCNC(=O)c1c(C)[nH]c(/C=C2\C(=O)Nc3ccc(F)cc32)c1C | BaF3 | cell growth or viability, ATP luminescence |  | 72 h | GI50 | 1420 nM |
| COc1ccnc(COc2ccc(NC(=O)Nc3ccc(F)cc3)cc2)c1OC | L02 | cell growth or viability, MTT |  | 72 h | pIC50 | < 4.00 |
| Cc1cccc(N(O)N=Nc2ccc(S(=O)(=O)Nc3cc(C)on3)cc2)c1 |  | ABTS scavenging |  | 300 µg/mL | inhibition | 90.2% |
| O=C(N[C@H](CO)[C@H](O)c1ccc([N+](=O)[O-])cc1)C(Cl)Cl | Aliivibrio fischeri | microbial growth |  |  | MIC90 | 3.9 µg/mL (≈ 12.1 µM) |
| Cc1ccc(N(O)N=Nc2ccc(S(=O)(=O)Nc3cc(C)on3)cc2)cc1 |  | ABTS scavenging |  | 20 µg/mL | inhibition | 17.2% |
| COc1ccc(-c2ccc(-c3ccc(C(=N)N)nc3)s2)cc1Cl | SF-268 | cell growth or viability, SRB |  |  | GI50 | 1810 nM |
| Nc1ccc(-c2nc(-c3ccc(Oc4ccccc4)cc3)no2)cc1 | Clostridioides difficile | microbial growth, broth dilution |  | 48 h | MIC | > 50 µg/mL |
| COc1c(C)cnc(COc2ccc(NC(=O)Nc3cccc(C(F)(F)F)c3)cc2)c1C | L02 | cell growth or viability, MTT |  | 72 h | pIC50 | < 4.00 |
| Cl.NCCc1cccc(Oc2ccc(-c3noc(-c4ccc(O)cc4)n3)cc2)c1 | Clostridioides difficile | microbial growth, broth dilution |  | 48 h | MIC | 4 µg/mL |
| O=C1O[C@H]([C@@H](O)CO)C(O)=C1O |  | ABTS scavenging |  | 60 µg/mL | inhibition | 49.9% |
